The source made the active and inactive calls. The calls are words filed in the database; no cut-off is given here.
Experiments:
Panc203 = assay: Cytotoxicity against human Panc203 cells assessed as reduction in cell viability in presence of Cu2+ incubated for 72 hrs by cell titer-glo luminescent cell viability assay; type: functional, cell-based; details: Panc203, 72 h
How it was run: (§1)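 Cells were grown in DMEM or RPMI with 10% FBS, without antibiotics, at 37 °C, 20% O2, 5% CO2. Adherent lines were seeded at 500 cells/well. Serially diluted compound was given with 20 μM Cu(II) (CuCl2) for 72 h; leukemia models received pre-formed 1:1 copper complex. ATP was read by CellTiter-Glo luminescence. IC50 is relative to DMSO-treated cells.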

MIA PaCa-2 [1] = assay: Induction of DNA damage in human MIA PaCa-2 cells assessed as decrease in rGTP level at 25 nM in presence of Cu2+ incubated for 48 hrs by LC-MS/MS analysis; type: functional, cell-based
How it was run: (§2)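 Cells in DMEM or RPMI with 10% FBS, 37 °C, 5% CO2. Treated with 25 nM compound plus 20 μM Cu(II) for 48 h. Nucleotide pools quantified by LC-MS/MS with multiple reaction monitoring. Cells were in glucose-free DMEM with 10% dialyzed FBS and 11 mM [U-13C6]glucose for 48 h, and glucose-labeled pools were compared. Mean ± SD, n = 3, two-way ANOVA with Bonferroni correction.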

MIA PaCa-2 [2] = assay: Induction of apoptosis in human MIA PaCa-2 cells assessed as increase in necrotic cells at 25 nM in presence of ATRi incubated for 72 hrs by annexin V and propidium iodide staining based flow cytometry analysis relative to control; type: functional
How it was run: (§3)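 Cells given 25 nM compound with or without 20 μM Cu(II) and/or the ATR inhibitor VE-822 at 250 nM for 72 h. Stained with annexin V-FITC and propidium iodide, then analysed on a five-laser flow cytometer to score viable, early apoptotic, late apoptotic and necrotic fractions against vehicle.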

MIA PaCa-2 [3] = assay: Induction of mitochondrial ROS generation in human MIA PaCa-2 cells at 25 nM in presence of Cu2+ incubated for 24 hrs by MitoSox red dye based flow cytometry analysis; type: functional; details: Mitochondria
How it was run: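 Exposure was 25 nM compound plus 20 μM Cu(II) for 24 h. Cells washed, stained with MitoSOX for 30 min at 37 °C, washed with PBS and analysed by flow cytometry. Mean ± SD, n = 2, Student t-test.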

L3.6pl = assay: Cytotoxicity against human L3.6pl cells assessed as reduction in cell viability in presence of Cu2+ incubated for 72 hrs by cell titer-glo luminescent cell viability assay; type: functional, cell-based; how it was run: as §1
MIA PaCa-2 [4] = assay: Induction of apoptosis in human MIA PaCa-2 cells assessed as increase in necrotic cells at 25 nM in presence of Cu2+ incubated for 72 hrs by annexin V and propidium iodide staining based flow cytometry analysis relative to control; type: functional; how it was run: as §3
MIA PaCa-2 [5] = assay: Cytotoxicity against human MIA PaCa2 cells assessed as reduction in cell viability at 25 nM in presence of Fe2+ incubated for 72 hrs by cell titer-glo luminescent cell viability assay; type: functional, cell-based
How it was run: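 MIAPACA2 cells were exposed to compound for 72 h with 20 μM Fe(II) or Zn(II) supplement. Proliferation was read by CellTiter-Glo ATP luminescence.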

MIA PaCa-2 [6] = assay: Induction of DNA damage in human MIA PaCa-2 cells assessed as decrease in dGTP level at 25 nM in presence of Cu2+ incubated for 48 hrs by LC-MS/MS analysis; type: functional, cell-based; how it was run: as §2
MIA PaCa-2 [7] = assay: Induction of apoptosis in human MIA PaCa-2 cells assessed as increase in necrotic cells at 25 nM incubated for 72 hrs by annexin V and propidium iodide staining based flow cytometry analysis relative to control; type: functional; how it was run: as §3
MIA PaCa-2 [8] = assay: Induction of apoptosis in human MIA PaCa-2 cells assessed as increase in necrotic cells at 25 nM in presence of Cu2+ and ATRi incubated for 72 hrs by annexin V and propidium iodide staining based flow cytometry analysis relative to control; type: functional; how it was run: as §3
[9] = Cytotoxicity against human A13A cells assessed as reduction in cell viability in presence of Cu2+ incubated for 72 hrs by cell titer-glo luminescent cell viability assay; type: functional, cell-based; how it was run: as §1
143B = assay: Cytotoxicity against human 143-BTK cells assessed as reduction in cell viability at 25 to 100 nM incubated for 48 hrs by trypan blue assay; type: functional, cell-based; details: dose nM 25-100, time 48.0 hrs
How it was run: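 143 BTK parental (WT) and ρ0 cells were exposed to the indicated compound concentrations plus 20 μM Cu(II) for 48 h. Viable cells were counted by trypan blue staining on a Vi-Cell counter. Mean ± SD, n = 2, Student t-test.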

[10] = Cytotoxicity against human PaTu 8902 cells assessed as reduction in cell viability in presence of Cu2+ incubated for 72 hrs by cell titer-glo luminescent cell viability assay; type: functional, cell-based; details: PaTu 8902, 72 h; how it was run: as §1
MIA PaCa-2 [11] = assay: Anti-OXPHOS activity in human MIA PaCa-2 cells assessed as reduction in oxygen consumption rate at 25 nM in presence of Cu2+ incubated for 24 hrs by […]; type: functional, cell-based; details: Mitochondria
How it was run: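 Cellular Mito Stress Test: cells treated 24 h with 25 nM compound plus 20 μM Cu(II), then incubated in unbuffered DMEM with 25 mM glucose, 1 mM pyruvate and 2 mM glutamine. OCR was read on an XF24 analyzer and normalized per μg protein. It was read at baseline and after serial 1 μM oligomycin, 0.75 μM FCCP, and 1 μM rotenone plus myxothiazol.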

MIA PaCa-2 [12] = assay: Induction of DNA damage in human MIA PaCa-2 cells assessed as decrease in CTP level at 25 nM in presence of Cu2+ incubated for 48 hrs by LC-MS/MS analysis; type: functional, cell-based
How it was run: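 MIAPACA2 cells were given 25 nM compound plus 20 μM Cu(II) for 48 h in glucose-free DMEM with 10% dialyzed FBS and 11 mM [U-13C6]glucose. Nucleotide pools were quantified by LC-MS/MS with multiple reaction monitoring. Mean ± SD, n = 3, two-way ANOVA with Bonferroni correction.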

MIA PaCa-2 [13] = assay: Cytotoxicity against human MIA PaCa2 cells assessed as reduction in cell viability at 25 nM in presence of Cu2+ and 2-DG incubated for 48 hrs by trypan blue assay; type: functional, cell-based
How it was run: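 MIAPACA2 cells were given 25 nM compound plus 20 μM Cu(II), with or without 2-deoxyglucose (2 mM), for 48 h. Viability was read by trypan blue staining on a Vi-Cell counter. Mean ± SD, n = 2, Student t-test.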

MIA PaCa-2 [14] = assay: Induction of DNA damage in human MIA PaCa-2 cells assessed as decrease in dCTP level at 25 nM in presence of Cu2+ incubated for 48 hrs by LC-MS/MS analysis; type: functional, cell-based; how it was run: as §2
MIA PaCa-2 [15] = assay: Induction of DNA damage in human MIA PaCa-2 cells assessed as decrease in dATP level at 25 nM in presence of Cu2+ incubated for 48 hrs by LC-MS/MS analysis; type: functional, cell-based; how it was run: as §2
MIA PaCa-2 [16] = assay: Induction of apoptosis in human MIA PaCa-2 cells assessed as increase in late apoptotic cells at 25 nM in presence of ATRi incubated for 72 hrs by annexin V and propidium iodide staining based flow cytometry analysis relative to control; type: functional; how it was run: as §3
PANC-03-27 = assay: Cytotoxicity against human PANC-03-27 cells assessed as reduction in cell viability in presence of Cu2+ incubated for 72 hrs by cell titer-glo luminescent cell viability assay; type: functional, cell-based; details: PANC-03-27, 72 h; how it was run: as §1

## CN(C)C(=S)NN=Cc1nccc2cc(F)ccc12
Panc203
  IC50: 1 nM
MIA PaCa-2 [1]
  Activity: Active
MIA PaCa-2 [2]
  Activity: 7.34%
MIA PaCa-2 [3]
  Activity: Active
L3.6pl
  IC50: 1 nM
MIA PaCa-2 [4]
  Activity: 4.86%
MIA PaCa-2 [5]
  Activity: Active
MIA PaCa-2 [6]
  Activity: Active
MIA PaCa-2 [7]
  Activity: 2.49%
MIA PaCa-2 [8]
  Activity: 4.72%
[9]
  IC50: 1 nM
143B
  Activity: Active
[10]
  IC50: 1 nM
MIA PaCa-2 [11]
  Activity: Active
MIA PaCa-2 [12]
  Activity: inactive
MIA PaCa-2 [13]
  Activity: Active
MIA PaCa-2 [14]
  Activity: inactive
MIA PaCa-2 [15]
  Activity: inactive
MIA PaCa-2 [16]
  Activity: 18.8%
PANC-03-27
  IC50: 1 nM

Source: ChEMBL document CHEMBL4699407, “Isoquinoline thiosemicarbazone displays potent anticancer activity with in vivo efficacy against aggressive leukemias” (RSC Med Chem, 2020)
